Test results taken from ChEMBL document CHEMBL4020832, “Development of (6 R)-2-Nitro-6-[4-(trifluoromethoxy)phenoxy]-6,7-dihydro-5 H-imidazo[2,1- b][1,3]oxazine (DNDI-8219): A New Lead for Visceral Leishmaniasis” (J Med Chem, 2018).
Values belong to the compound of their own block, whether it stands above or below them.

Columns and labels:
[1] = Metabolic stability in hamster liver microsomes assessed as parent compound remaining at 0.5 uM after 0.5 hr; assay type: ADME, microsome; details: read-out: Stability
Liver [2] = assay: Metabolic stability in human liver microsomes assessed as parent compound remaining at 0.5 uM after 0.5 hr; assay type: ADME, microsome
Liver [3] = assay: Metabolic stability in CD-1 mouse liver microsomes assessed as parent compound remaining at 0.5 uM after 0.5 hr; assay type: ADME, microsome
[4] = Metabolic stability in hamster liver microsomes assessed as parent compound remaining at 1 uM after 1 hr; assay type: ADME, microsome; details: read-out: Stability
[5] = Cmax in golden Syrian hamster at 40 mg/kg, po by LC-MS/MS analysis; assay type: ADME, organism-based, Mesocricetus auratus; design: dose 40 mg/kg, route oral; details: in vivo
Outline: (§1)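 Fasted female golden Syrian hamsters. IV dose was 2 mg/kg as a solution in 20% NMP and 40% PEG-400 in citrate buffer (pH 3). Oral dosing at 40–50 mg/kg used PEG-400 as vehicle. Plasma was quantified by LC–MS/MS. AUClast was taken to the last time point (24 or 48 h).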

Liver [6] = assay: Metabolic stability in human liver microsomes assessed as parent compound remaining at 1 uM after 1 hr; assay type: ADME, microsome
Liver [7] = assay: Metabolic stability in CD-1 mouse liver microsomes assessed as parent compound remaining at 1 uM after 1 hr; assay type: ADME, microsome
[8] = Half life in golden Syrian hamster at 2 mg/kg, iv by LC-MS/MS analysis; assay type: ADME, organism-based, Mesocricetus auratus; details: in vivo; outline: as §1
[9] = AUClast in golden Syrian hamster at 2 mg/kg, iv after 24 to 48 hrs by LC-MS/MS analysis; assay type: ADME, organism-based, Mesocricetus auratus; details: in vivo; outline: as §1
[10] = Tmax in golden Syrian hamster at 40 mg/kg, po by LC-MS/MS analysis; assay type: ADME, organism-based, Mesocricetus auratus; details: in vivo
[11] = Volume of distribution at steady state in golden Syrian hamster at 2 mg/kg, iv by LC-MS/MS analysis; assay type: ADME, organism-based, Mesocricetus auratus; details: in vivo, read-out: Vdss
Outline: (§2)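 Fasted female golden Syrian hamsters given 2 mg/kg iv as a solution in 20% NMP and 40% PEG-400 in citrate buffer pH 3. Plasma concentrations determined by LC–MS/MS to derive PK parameters.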

[12] = AUClast in golden Syrian hamster at 40 mg/kg, po after 24 to 48 hrs by LC-MS/MS analysis; assay type: ADME, organism-based, Mesocricetus auratus; details: in vivo; outline: as §1
[13] = Clearance in golden Syrian hamster at 2 mg/kg, iv by LC-MS/MS analysis; assay type: ADME, organism-based, Mesocricetus auratus; details: in vivo
[14] = Half life in golden Syrian hamster at 40 mg/kg, po by LC-MS/MS analysis; assay type: ADME, organism-based, Mesocricetus auratus; details: in vivo
Syrian golden hamster = assay: Oral bioavailability in golden Syrian hamster at 40 mg/kg by LC-MS/MS analysis; assay type: ADME, organism-based, Mesocricetus auratus; details: in vivo
[15] = Initial concentration in golden Syrian hamster at 2 mg/kg, iv by LC-MS/MS analysis; assay type: ADME, organism-based, Mesocricetus auratus; details: in vivo; outline: as §2
Mus musculus [16] = assay: Cmax in Swiss albino mouse at 40 mg/kg, po by LC-MS/MS analysis; assay type: ADME, organism-based; design: dose 40 mg/kg, route oral; details: in vivo
Mus musculus [17] = assay: AUClast in Swiss albino mouse at 40 mg/kg, po after 24 to 48 hrs by LC-MS/MS analysis; assay type: ADME, organism-based; details: in vivo
Mus musculus [18] = assay: Tmax in Swiss albino mouse at 40 mg/kg, po by LC-MS/MS analysis; assay type: ADME, organism-based; details: in vivo
[19] = Half life in Swiss albino mouse at 40 mg/kg, po by LC-MS/MS analysis; assay type: ADME, organism-based; details: in vivo
[20] = Volume of distribution at steady state in Swiss albino mouse at 1 mg/kg, iv by LC-MS/MS analysis; assay type: ADME, organism-based; details: in vivo, read-out: Vdss
Outline: (§3)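 Male Swiss albino mice given 1 mg/kg iv in 20% NMP/40% PEG-400 in 100 mM citrate buffer pH 3. Plasma sampled at 0.083, 0.25, 0.5, 1, 2, 4, 6, 8, 10, 24 and 48 h. Levels measured by LC–MS/MS; noncompartmental PK parameters.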

[21] = Half life in Swiss albino mouse at 1 mg/kg, iv by LC-MS/MS analysis; assay type: ADME, organism-based; details: Swiss albino, in vivo
[22] = Clearance in Swiss albino mouse at 1 mg/kg, iv by LC-MS/MS analysis; assay type: ADME, organism-based; details: in vivo
[23] = Tmax in Swiss albino mouse at 25 mg/kg, po by LC-MS/MS analysis; assay type: ADME, organism-based; details: in vivo
Outline: (§4)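 Male Swiss albino mice dosed orally at 25 mg/kg as a suspension in 0.5% CMC/0.08% Tween 80 in water. Plasma sampled 0.25–48 h, analysed by LC–MS/MS. F from dose-normalized AUClast against a 1 mg/kg iv dose.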

Mus musculus [24] = assay: Oral bioavailability in Swiss albino mouse at 25 mg/kg by LC-MS/MS analysis; assay type: ADME, organism-based; details: in vivo; outline: as §4
[25] = Cmax in Swiss albino mouse at 25 mg/kg, po by LC-MS/MS analysis; assay type: ADME, organism-based; design: dose 25 mg/kg, route oral; details: in vivo
[26] = Initial concentration in Swiss albino mouse at 1 mg/kg, iv by LC-MS/MS analysis; assay type: ADME, organism-based; details: in vivo; outline: as §3
[27] = AUClast in Swiss albino mouse at 1 mg/kg, iv after 24 to 48 hrs by LC-MS/MS analysis; assay type: ADME, organism-based; details: in vivo
[28] = AUClast in Swiss albino mouse at 25 mg/kg, po after 24 to 48 hrs by LC-MS/MS analysis; assay type: ADME, organism-based; details: in vivo

SMILES: O=[N+]([O-])c1cn2c(n1)OC[C@H](OCc1ccc(-c3ccc(OC(F)(F)F)cc3F)nc1)C2
remaining at 1 h, 1 µM [4]: 9.2%
Cmax [5]: 4700 ng/mL
Stability (Liver [6]): 37%
Stability (Liver [7]): 41%
half-life [8]: 5.3 h
AUC(0-t) [9]: 3690 ng·h/mL
Tmax [10]: 3.3 h
Vd [11]: 3.2 L/kg
AUC(0-t) [12]: 46500 ng·h/mL
clearance [13]: 8.8 mL/min/kg
half-life [14]: 5.8 h

SMILES: CC1(C)Oc2nc([N+](=O)[O-])cn2CC1OCc1ccc(OC(F)(F)F)cc1 (configuration not stated)
Stability (Liver [6]): 92%
Stability (Liver [7]): 72%

SMILES: O=[N+]([O-])c1cn2c(n1)OCC(COc1ccc(-c3ccc(OC(F)(F)F)cc3)nc1)C2 (configuration not stated)
Vd [20]: 1.9 L/kg
half-life [21]: 20 h
clearance [22]: 1.2 mL/min/kg
Tmax [23]: 10 h
remaining at 0.5 h, 0.5 µM [1]: 88%
F (Mus musculus [24]): 11%
Cmax [25]: 870 ng/mL
Stability (Liver [3]): 96%
C0 [26]: 750 ng/mL

SMILES: O=[N+]([O-])c1cn2c(n1)OC[C@H](Oc1ccc(-c3ccc(OC(F)(F)F)cc3)nc1)C2
Stability (Liver [6]): 40%
Stability (Liver [7]): 35%

SMILES: O=C(Nc1ccccc1OC(F)(F)F)N[C@@H]1COc2nc([N+](=O)[O-])cn2C1
remaining at 0.5 h, 0.5 µM [1]: 64%
Stability (Liver [2]): 74%
Stability (Liver [3]): 43%

SMILES: O=[N+]([O-])c1cn2c(n1)OC[C@@H](OCc1ccn(-c3ccc(OC(F)(F)F)cc3)n1)C2
Stability (Liver [6]): 87%
Stability (Liver [7]): 67%

SMILES: O=[N+]([O-])c1cn2c(n1)OC[C@@H](OCc1ccc(OC(F)(F)F)cc1)C2 [PRETOMANID]
Stability (Liver [6]): 82%

Second part, the compound after the results:

remaining at 0.5 h, 0.5 µM [1]: 59%
Stability (Liver [2]): 92%
Stability (Liver [3]): 88%
SMILES: O=[N+]([O-])c1cn2c(n1)OC[C@@H](OCc1ccc(-c3ccc(OC(F)F)cc3)cn1)C2

remaining at 1 h, 1 µM [4]: 10%
Cmax [5]: 5700 ng/mL
Stability (Liver [6]): 27%
F (Syrian golden hamster): 100%
half-life [8]: 6.3 h
AUC(0-t) [9]: 1300 ng·h/mL
C0 [15]: 650 ng/mL
Cmax (Mus musculus [16]): 16000 ng/mL
AUClast (Mus musculus [17]): 211000 ng·h/mL
remaining at 0.5 h, 0.5 µM [1]: 61%
Tmax (Mus musculus [18]): 4.7 h
Vd [11]: 8.2 L/kg
AUC(0-t) [12]: 62700 ng·h/mL
half-life [19]: 9.4 h
clearance [13]: 23 mL/min/kg
half-life [14]: 5.8 h
SMILES: O=[N+]([O-])c1cn2c(n1)OC[C@H](OCc1ccc(-c3ccc(OC(F)(F)F)cc3)cn1)C2

remaining at 1 h, 1 µM [4]: 10%
Stability (Liver [6]): 58%
Stability (Liver [7]): 66%
remaining at 0.5 h, 0.5 µM [1]: 37%
Stability (Liver [2]): 85%
Stability (Liver [3]): 77%
SMILES: O=[N+]([O-])c1cn2c(n1)OC[C@H](OCc1ccc(-c3ccc(F)cc3)cn1)C2

remaining at 0.5 h, 0.5 µM [1]: 75%
Stability (Liver [2]): 73%
Stability (Liver [3]): 100%
SMILES: O=[N+]([O-])c1cn2c(n1)OC[C@@H](OCc1ccc(-c3ccc(OC(F)(F)F)cc3Cl)cn1)C2

remaining at 1 h, 1 µM [4]: 7.9%
Stability (Liver [6]): 58%
Stability (Liver [7]): 56%
SMILES: O=[N+]([O-])c1cn2c(n1)OC[C@H](OCc1ccc(-c3ccc(OC(F)F)cc3)nc1)C2

Vd [20]: 1.8 L/kg
half-life [21]: 2.7 h
clearance [22]: 5.2 mL/min/kg
AUC(0-t) [27]: 3180 ng·h/mL
Tmax [23]: 8 h
remaining at 0.5 h, 0.5 µM [1]: 64%
F (Mus musculus [24]): 15%
Cmax [25]: 840 ng/mL
AUC(0-t) [28]: 12000 ng·h/mL
C0 [26]: 440 ng/mL
SMILES: O=[N+]([O-])c1cn2c(n1)OCC(COc1ccc(-c3ccc(F)cc3)nc1)C2 (configuration not stated)

remaining at 0.5 h, 0.5 µM [1]: 31%
Stability (Liver [2]): 75%
Stability (Liver [3]): 78%
SMILES: O=[N+]([O-])c1cn2c(n1)OC[C@@H](OCc1cccc(-c3ccc(OC(F)(F)F)cc3)n1)C2

remaining at 1 h, 1 µM [4]: 5.2%
Cmax [5]: 1900 ng/mL
Stability (Liver [6]): 59%
Stability (Liver [7]): 57%
F (Syrian golden hamster): 37%
half-life [8]: 0.83 h
AUC(0-t) [9]: 480 ng·h/mL
Tmax [10]: 0.75 h
C0 [15]: 930 ng/mL
Vd [11]: 4 L/kg
AUC(0-t) [12]: 3950 ng·h/mL
clearance [13]: 63 mL/min/kg
half-life [14]: 0.83 h
SMILES: O=[N+]([O-])c1cn2c(n1)OC[C@H](OCc1ccc(-c3ccc(F)cc3F)cn1)C2
